Data: ChEMBL document CHEMBL1129542, “trans-2-Aryl-N,N-dipropylcyclopropylamines: synthesis and interactions with 5-HT(1A) receptors” (J Med Chem, 1996)
Each block holds one compound with its values, some of them ahead of it.

What was measured:
[1] = molecular target: T1, 5-hydroxytryptamine receptor 1A (Rattus norvegicus, UniProt P19327); assay: In vitro binding affinity of compound towards 5-hydroxytryptamine 1A receptor was determined using [3H]-8-OH-DPAT as radioligand; range=39-87
T1 sequence (P19327 whole entry): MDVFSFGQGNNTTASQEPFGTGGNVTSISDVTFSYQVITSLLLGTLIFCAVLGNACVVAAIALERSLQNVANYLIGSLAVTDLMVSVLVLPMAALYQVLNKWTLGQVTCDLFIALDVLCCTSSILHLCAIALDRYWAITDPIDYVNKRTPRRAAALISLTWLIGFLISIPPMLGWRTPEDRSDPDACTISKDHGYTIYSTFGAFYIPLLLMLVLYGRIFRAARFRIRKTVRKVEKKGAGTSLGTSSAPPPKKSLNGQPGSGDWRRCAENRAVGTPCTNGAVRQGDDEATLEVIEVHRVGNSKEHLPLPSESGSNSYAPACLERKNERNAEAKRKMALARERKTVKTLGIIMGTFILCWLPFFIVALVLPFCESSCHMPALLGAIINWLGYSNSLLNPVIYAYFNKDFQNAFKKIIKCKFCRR
Procedure, shortened: (§1)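 Rat (male Sprague–Dawley) cortex plus hippocampus membranes, washed twice in 50 mM Tris-HCl with 4.0 mM CaCl2 and 5.7 mM ascorbate, pH 7.5, pretreated with 10 μM pargyline. Competition against 2 nM [3H]-8-OH-DPAT with 1–300 nM compound, 5 mg/mL tissue, 37 °C for 10 min, then filtration. Nonspecific binding defined with 10 μM 5-HT. […] Range derived from the standard error of the estimate.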

[2] = molecular target: T1, 5-hydroxytryptamine receptor 1A; assay: In vitro binding affinity of compound towards 5-hydroxytryptamine 1A receptor was determined using [3H]8-OH-DPAT as radioligand; range=85-130; procedure, shortened: as §1
[3] = molecular target: T1, 5-hydroxytryptamine receptor 1A; assay: In vitro binding affinity of compound towards 5-hydroxytryptamine 1A receptor was determined using [3H]8-OH-DPAT as radioligand; range=16-20; procedure, shortened: as §1
[4] = molecular target: T1, 5-hydroxytryptamine receptor 1A; assay: In vitro binding affinity of compound towards 5-hydroxytryptamine 1A receptor was determined using [3H]8-OH-DPAT as radioligand; range=89-280; procedure, shortened: as §1
[5] = molecular target: T1, 5-hydroxytryptamine receptor 1A; assay: In vitro binding affinity of compound towards 5-hydroxytryptamine 1A receptor was determined using [3H]8-OH-DPAT as radioligand; range=63-95; procedure, shortened: as §1
[6] = molecular target: T1, 5-hydroxytryptamine receptor 1A; assay: In vitro binding affinity of compound towards 5-hydroxytryptamine 1A receptor was determined using [3H]8-OH-DPAT as radioligand; procedure, shortened: as §1
[7] = molecular target: T1, 5-hydroxytryptamine receptor 1A; assay: In vitro binding affinity of compound towards 5-hydroxytryptamine 1A receptor was determined using [3H]-8-OH-DPAT as radioligand; range=48-77; procedure, shortened: as §1
[8] = molecular target: T1, 5-hydroxytryptamine receptor 1A; assay: In vitro binding affinity of compound towards 5-hydroxytryptamine 1A receptor was determined using [3H]8-OH-DPAT as radioligand; range=20-23; procedure, shortened: as §1
[9] = molecular target: T1, 5-hydroxytryptamine receptor 1A; assay: In vitro binding affinity of compound towards 5-hydroxytryptamine 1A receptor was determined using [3H]8-OH-DPAT as radioligand; range=160-430; procedure, shortened: as §1
[10] = molecular target: T1, 5-hydroxytryptamine receptor 1A; assay: In vitro binding affinity of compound towards 5-hydroxytryptamine 1A receptor was determined using [3H]8-OH-DPAT as radioligand; range=19-23
[11] = molecular target: T1, 5-hydroxytryptamine receptor 1A; assay: In vitro binding affinity of compound towards 5-hydroxytryptamine 1A receptor was determined using [3H]8-OH-DPAT as radioligand; range=174-224; procedure, shortened: as §1
[12] = molecular target: T1, 5-hydroxytryptamine receptor 1A; assay: In vitro binding affinity of compound towards 5-hydroxytryptamine 1A receptor was determined using [3H]8-OH-DPAT as radioligand; range=12-14; procedure, shortened: as §1
[13] = molecular target: T1, 5-hydroxytryptamine receptor 1A; assay: In vitro binding affinity of compound towards 5-hydroxytryptamine 1A receptor was determined using [3H]-8-OH-DPAT as radioligand; range=21-28; procedure, shortened: as §1
[14] = molecular target: T1, 5-hydroxytryptamine receptor 1A; assay: In vitro binding affinity of compound towards 5-hydroxytryptamine 1A receptor was determined using [3H]8-OH-DPAT as radioligand; range=78-140; procedure, shortened: as §1
[15] = molecular target: T1, 5-hydroxytryptamine receptor 1A; assay: In vitro binding affinity of compound towards 5-hydroxytryptamine 1A receptor was determined using [3H]8-OH-DPAT as radioligand; range=2.7-3.6; procedure, shortened: as §1
[16] = molecular target: T1, 5-hydroxytryptamine receptor 1A; assay: In vitro binding affinity of compound towards 5-hydroxytryptamine 1A receptor was determined using [3H]8-OH-DPAT as radioligand; range=710-980; procedure, shortened: as §1
[17] = molecular target: T1, 5-hydroxytryptamine receptor 1A; assay: In vitro binding affinity of compound towards 5-hydroxytryptamine 1A receptor was determined using [3H]8-OH-DPAT as radioligand; range=184-503; procedure, shortened: as §1

Compound: CCCN(CCC)[C@@H]1C[C@H]1c1cc(F)ccc1OC
- Ki [1]: 60 nM

Compound: CCCN(CCC)C1CC1c1cccc(F)c1 (stereo not given)
- Ki [2]: 100 nM

Compound: CCCN(CCC)[C@@H]1C[C@H]1c1ccccc1OC
- Ki [3]: 17 nM

Compound: CCCN(CCC)C1CC1c1cc(F)ccc1OC (stereo not given)
- Ki [4]: 140 nM

Compound: CCCN(CCC)C1CC1c1ccc(F)cc1 (stereo not given)
- Ki [5]: 76 nM

Compound: CCCN(CCC)C1CC1c1cccc(Cl)c1Cl (stereo not given)
- Ki [6]: > 300 nM

Compound: CCCN(CCC)C1CC1c1ccccc1F (stereo not given)
- Ki [7]: 59 nM

Compound: CCCN(CCC)C1CC1c1ccccc1Br (stereo not given)
- Ki [8]: 22 nM

Compound: CCCN(CCC)C1CC1c1ccccc1C(F)(F)F (stereo not given)
- Ki [6]: > 1000 nM

Compound: CCCN(CCC)[C@H]1C[C@@H]1c1ccccc1OC
- Ki [9]: 230 nM

- Ki [10]: 21 nM
Compound: CCCN(CCC)C1CC1c1ccsc1 (stereo not given)

Compound: CCCN(CCC)[C@H]1C[C@@H]1c1cc(F)ccc1OC
- Ki [11]: 199 nM

Compound: CCCN(CCC)C1CC1c1cccs1 (stereo not given)
- Ki [12]: 13 nM

Compound: CCCN(CCC)C1CC1c1ccccc1 (stereo not given)
- Ki [13]: 24 nM

Compound: CCCN(CCC)C1CC1c1cc(F)ccc1O (stereo not given)
- Ki [14]: 99 nM

Compound: CCCN(CCC)[C@@H]1C[C@H]1c1cccs1
- Ki [12]: 11 nM

Compound: CCCN(CCC)[C@@H]1C[C@H]1c1cc(F)ccc1O
- Ki [15]: 3.2 nM

Compound: CCCN(CCC)[C@H]1C[C@@H]1c1cccs1
- Ki [16]: 820 nM

Compound: CCCN(CCC)[C@H]1C[C@@H]1c1cc(F)ccc1O
- Ki [17]: 348 nM

- Ki [6]: > 1000 nM
Compound: CCCN(CCC)C1CC1c1cc2ccccc2s1 (stereo not given)
